From PubChem BioAssay
The source made the active and inactive calls.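 How the source made its calls, unless noted: active means viability at or below 30% in both replicate assays; inconclusive means viability at or below 30% in just one of the two assays; inactive means the rest.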

Assays:
[1] = reducers of endogenous Her2 protein level, primary screen, SKBR3 breast tumor cells, AlphaScreen, ATP viability (AID 461;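 active means Her2 level under about 52% in both replicate screens, with viability over 70% of control, limit read from the data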;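 on Her2 level: lower value means less Her2 protein in the cells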;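 on viability: percent of carrier control wells set as 100% viability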); conditions: 18-24 h, measured here: SKBR3 viability, ATP luminescence, at 10 µM
[2] = molecular target: Receptor tyrosine-protein kinase erbB-2 (Homo sapiens) (UniProt P04626); test: as above; conditions: 18-24 h, at 10 µM, stronger effect = lower value
Receptor tyrosine-protein kinase erbB-2 (Homo sapiens), sequence (P04626 whole entry, looked up): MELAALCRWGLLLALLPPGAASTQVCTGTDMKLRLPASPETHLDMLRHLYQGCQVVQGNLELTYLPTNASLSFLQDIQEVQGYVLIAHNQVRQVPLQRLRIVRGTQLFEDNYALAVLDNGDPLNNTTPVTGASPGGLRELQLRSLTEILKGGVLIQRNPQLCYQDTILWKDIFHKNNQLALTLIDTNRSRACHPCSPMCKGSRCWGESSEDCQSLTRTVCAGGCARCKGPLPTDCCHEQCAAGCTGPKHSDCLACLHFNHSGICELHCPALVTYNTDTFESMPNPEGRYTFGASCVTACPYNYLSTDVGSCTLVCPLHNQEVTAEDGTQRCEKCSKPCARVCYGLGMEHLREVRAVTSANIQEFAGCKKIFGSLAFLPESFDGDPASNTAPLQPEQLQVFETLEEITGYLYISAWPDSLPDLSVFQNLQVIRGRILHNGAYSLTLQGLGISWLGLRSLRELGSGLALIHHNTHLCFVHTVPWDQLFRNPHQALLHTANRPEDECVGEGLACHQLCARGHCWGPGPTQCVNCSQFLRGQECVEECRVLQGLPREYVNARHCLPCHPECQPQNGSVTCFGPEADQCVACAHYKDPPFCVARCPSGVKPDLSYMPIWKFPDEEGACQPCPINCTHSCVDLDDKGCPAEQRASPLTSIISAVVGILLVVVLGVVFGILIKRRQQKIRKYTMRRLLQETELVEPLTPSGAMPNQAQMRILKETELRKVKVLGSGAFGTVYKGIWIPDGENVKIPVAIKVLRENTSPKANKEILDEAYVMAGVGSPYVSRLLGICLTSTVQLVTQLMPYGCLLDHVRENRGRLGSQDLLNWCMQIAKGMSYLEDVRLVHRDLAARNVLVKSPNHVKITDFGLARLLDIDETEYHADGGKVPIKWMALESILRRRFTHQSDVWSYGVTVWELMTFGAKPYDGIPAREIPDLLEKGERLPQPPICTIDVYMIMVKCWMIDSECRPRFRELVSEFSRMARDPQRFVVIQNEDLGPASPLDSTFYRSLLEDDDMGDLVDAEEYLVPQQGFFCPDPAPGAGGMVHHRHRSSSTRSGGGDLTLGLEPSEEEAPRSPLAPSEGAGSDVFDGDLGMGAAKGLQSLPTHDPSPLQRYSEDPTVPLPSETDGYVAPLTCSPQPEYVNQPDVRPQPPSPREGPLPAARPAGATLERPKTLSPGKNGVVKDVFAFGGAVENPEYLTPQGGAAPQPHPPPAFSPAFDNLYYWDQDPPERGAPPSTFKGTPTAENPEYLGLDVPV

[3] = SK-BR-3 cell growth inhibitors, pilot screen, 24 h, human (AID 572;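 active means viability at or below 10% of carrier control in both of two separate runs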;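 further: compound exposure lasted between 18 and 24 h rather than exactly 24 h; 100% = carrier-treated control wells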); conditions: SK-BR-3 viability, CellTiter-Glo luminescence, at 10 µM, stronger effect = lower value
[4] = HUVEC growth inhibition – cell-based, human, primary screen (AID 575); conditions: HUVEC proliferation, CellTiter-Glo luminescence, 72 h; at 10 µM; stronger effect = lower value;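 further: 100% = median of untreated cell wells with 0.1% DMSO on each plate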
Method in brief: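 system = HUVEC primary cells | amount = 1250 cells/well | buffer or medium = supplemented EBM, 2% fetal bovine serum | dosing = single-point 10 µM, DMSO 0.1% final | times = 72 h compound incubation | detection = CTG luminescence | read-out = % viability relative to median vehicle-well signal on each plate | control set = vehicle and MePR control wells | format = collagen-coated 384-well format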

[5] = growth inhibitors of H69AR lung tumor, primary screen, human, duplicate replicates (AID 580;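 active means viability at or under a set limit in both replicates, limit being median viability minus 3 SD, cut at about 48% in these data, passing the limit was not always enough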;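 further: 100% = mean luminescence of untreated wells and 0% = no signal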); conditions: H69AR lung tumor cells viability, ATP luminescence, 72 h; at 10 µM; stronger effect = lower value
[6] = reversal of MRP1-mediated doxorubicin resistance, pilot screen, H69AR cells, doxorubicin co-treatment (AID 601;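 active means viability loss from added drug above about 55%, and viability with drug at most 40%, in both replicates, limit read from the data, passing the limit was not always enough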); conditions: CellTiter-Glo, 72 h, at 10 µM; for differential viability (reversal): stronger effect = higher value
[7] = 384-well plate pilot, post-Golgi transport modulator project, inhibition of yeast transport mutant growth (AID 636; in the data active means inhibition above about 31%); conditions: absorbance 615 nm, about 18 h, stronger effect = higher value
[8] = growth suppression of yeast trafficking mutant, preliminary HTS, modulators of trafficking downstream of Golgi apparatus project, 1536-format plate, OD 615 nm (AID 637; in the data active means inhibition above about 30%); conditions: yeast transport mutant growth, absorbance 615 nm, 18 h; stronger effect = higher value
[9] = H69AR cells + 2 uM doxorubicin, measured here: viability with 2 uM doxorubicin, stronger effect = lower value
[10] = H69AR cells, compound alone cytotoxicity

| Compound | viability [1] [%] | Her2 level [2] | viability [3] | viability [4] | viability [5] | differential viability (reversal) ([6]; H69AR cells + 2 uM doxorubicin) | viability [6, 9] [%] | viability [6, 10] [%] | inhibition [7] | inhibition [8] |
| --- | --- | --- | --- | --- | --- | --- | --- | --- | --- | --- |
| COCCCNC(=O)C(Cc1ccccc1)NS(=O)(=O)c1ccc2c(c1)c(=O)n(C)c(=O)n2C (stereo not given) | 101 | 95.5% (inactive) | 101% (inactive) | 96.8% (inactive) | 89.2% (inactive) | 3.26% (inactive) | 85.9 | 89.2 | -2.63% (inactive) | -3.97% (inactive) |
| CCOC(=O)c1cc2c(=O)n3cccc(C)c3nc2n(Cc2ccco2)c1=NC(=O)c1cccnc1 | 92.5 | 82% (inactive) | 92.5% (inactive) | 71.4% (inactive) | 80.7% (inactive) | 8.21% (inactive) | 72.4 | 80.7 | -1.71% (inactive) | 2.58% (inactive) |
| COc1cc(Br)cc(CN2CCN(C/C=C/c3ccccc3)CC2)c1O | 81 | 93.5% (inactive) | 81% (inactive) | 79.5% (inactive) | 93.2% (inactive) | 7.21% (inactive) | 86 | 93.2 | 0.93% (inactive) | 11.3% (inactive) |
| CN(C(=O)COc1cc(=O)n(C)c2ccccc12)c1ccc(Br)cc1 | 100 | 104% (inactive) | 100% (inactive) | 74.5% (inactive) | 82.5% (inactive) | 4.22% (inactive) | 78.3 | 82.5 | -1.87% (inactive) | -4.1% (inactive) |
| O=C(c1cccnc1)N1CCc2ccccc21 | 74 | 77.5% (inactive) | 74% (inactive) | 88.1% (inactive) | 95% (inactive) | -16.3% (inactive) | 111 | 95 | -5.68% (inactive) | -0.16% (inactive) |
| O=C1CCCC2=C1C(c1ccc(Br)cc1)c1c([nH]c(=S)[nH]c1=O)N2 (stereo not given) | 84 | 112% (inactive) | 84% (inactive) | 99.3% (inactive) | 91.7% (inactive) | 6.69% (inactive) | 85.1 | 91.7 | -4.47% (inactive) | 8.67% (inactive) |
| CC1(C)CC(=O)C(C(=O)CCCCC(=O)C2C(=O)CC(C)(C)CC2=O)C(=O)C1 | 99.5 | 158% (inactive) | 99.5% (inactive) | 98.4% (inactive) | 95.1% (inactive) | 6.97% (inactive) | 88.2 | 95.1 | 0.53% (inactive) | -0.5% (inactive) |
| CS(=O)(=O)N1CCN(c2ccccc2NC(=O)c2ccc(-c3ccc(Cl)cc3Cl)o2)CC1 | 78.5 | 96.5% (inactive) | 78.5% (inactive) | 76.7% (inactive) | 86.4% (inactive) | 10.2% (inactive) | 76.2 | 86.4 | -2.93% (inactive) | -3.49% (inactive) |
| C=CCn1c(SCC(=O)NC23CC4CC(CC(C4)C2)C3)nc(O)cc1=O | 138 | 108% (inactive) | 138% (inactive) | 91.4% (inactive) | 92.9% (inactive) | 0.68% (inactive) | 92.2 | 92.9 | -1.18% (inactive) | -0.48% (inactive) |
| CC(C)[C@H](NC(=O)[C@@H]1CSCN1C(=O)OC(C)(C)C)C(=O)NCC1CCC(C(=O)O)CC1 (stereo not given in full) | 105 | 104% (inactive) | 105% (inactive) | 113% (inactive) | 102% (inactive) | 2.67% (inactive) | 99.3 | 102 | -3.33% (inactive) | -3.23% (inactive) |
| COc1ccc(OCCCC(=O)Nc2ccc3c(c2)OCCO3)cc1 | 99.5 | 93.5% (inactive) | 99.5% (inactive) | 81.8% (inactive) | 82.7% (inactive) | -3.62% (inactive) | 86.3 | 82.7 | -6.76% (inactive) | -6.83% (inactive) |
| CCOc1cc(C(=O)NCc2nnc(SCC(=O)OC)n2C)cc(OCC)c1OCC | 98 | 85% (inactive) | 98% (inactive) | 104% (inactive) | 95.8% (inactive) | 8.31% (inactive) | 87.5 | 95.8 | -6.84% (inactive) | -2% (inactive) |
| CCOC(=O)c1ccc(NC(=O)CSCc2ccco2)cc1 | 108 | 100% (inactive) | 108% (inactive) | 81.9% (inactive) | 87.7% (inactive) | 8.33% (inactive) | 79.4 | 87.7 | -5.45% (inactive) | -2.62% (inactive) |
| COc1cccc(Oc2cn[nH]c2-c2ccc(O)cc2O)c1 | 104 | 122% (inactive) | 104% (inactive) | 65.9% (inactive) | 89.5% (inactive) | -8.96% (inactive) | 98.4 | 89.5 | 0.26% (inactive) | -5% (inactive) |
| CCCN1CCN(C(=O)Cn2c(=O)oc3cc(S(=O)(=O)NCc4ccccc4)ccc32)CC1 | 92.5 | 95% (inactive) | 92.5% (inactive) | 85.6% (inactive) | 95.3% (inactive) | 7.88% (inactive) | 87.5 | 95.3 | -2.67% (inactive) | -0.98% (inactive) |
| Cc1noc(C)c1S(=O)(=O)N1CCC(C(=O)N2CCN(Cc3ccc4c(c3)OCO4)CC2)CC1 | 94 | 92.5% (inactive) | 94% (inactive) | 99% (inactive) | 91.9% (inactive) | -6.75% (inactive) | 98.6 | 91.9 | -1.45% (inactive) | -0.63% (inactive) |
| COC(=O)c1c(O)ccc(Oc2ccccc2)c1C(=O)OC | 104 | 119% (inactive) | 104% (inactive) | 95.9% (inactive) | 85.3% (inactive) | -1.09% (inactive) | 86.4 | 85.3 | -4.49% (inactive) | -4.67% (inactive) |
| O=C(CSc1ncccn1)c1ccccc1Br | 120 | 93.5% (inactive) | 120% (inactive) | 116% (inactive) | 90.7% (inactive) | -4.21% (inactive) | 94.9 | 90.7 | -6.32% (inactive) | -1.64% (inactive) |
| CC1=C(C(=O)NC2CCC(C)CC2)C2(CCC(C)CC2)OC1=O (stereo not given) | 112 | 84% (inactive) | 112% (inactive) | 96.2% (inactive) | 90.4% (inactive) | -3.75% (inactive) | 94.1 | 90.4 | -2.27% (inactive) | -5.25% (inactive) |
| O=C(O)C1CCCN1C(=O)Nc1ccc(F)cc1 (stereo not given) | 87 | 90.5% (inactive) | 87% (inactive) | 106% (inactive) | 93.6% (inactive) | 10.5% (inactive) | 83.1 | 93.6 | -4.73% (inactive) | -8.5% (inactive) |
| Cc1nc2cc(Cl)ccc2n1CCO | 101 | 95.5% (inactive) | 101% (inactive) | 102% (inactive) | 92% (inactive) | 7.68% (inactive) | 84.4 | 92 | -9.86% (inactive) | 0.32% (inactive) |
| O=C(OCc1ccc2c(c1)OCO2)c1ccc(S(=O)(=O)N2CCCCC2)cc1 | 75.5 | 84% (inactive) | 75.5% (inactive) | 57.9% (inactive) | 81.9% (inactive) | 0.615% (inactive) | 81.3 | 81.9 | -0.77% (inactive) | -2.5% (inactive) |
| O=C(Nc1ccc(CN2CCOCC2)cc1)c1cc2ccccc2oc1=O | 99.5 | 88% (inactive) | 99.5% (inactive) | 92.2% (inactive) | 82.6% (inactive) | 2.02% (inactive) | 80.6 | 82.6 | -2.37% (inactive) | 3.39% (inactive) |
| Cc1occc1-c1nnc(SCC(=O)NCC2CCCO2)n1C (stereo not given) | 86 | 96.5% (inactive) | 86% (inactive) | 92.2% (inactive) | 96.6% (inactive) | 2.64% (inactive) | 94 | 96.6 | -4.93% (inactive) | 18.7% (inactive) |
| Cc1cccc(-n2c(Cc3cc(=O)[nH]c(=O)[nH]3)nnc2SCC(=O)NCc2ccco2)c1 | 99.5 | 89.5% (inactive) | 99.5% (inactive) | 108% (inactive) | 111% (inactive) | 13.9% (inactive) | 97.1 | 111 | -7.07% (inactive) | 4.19% (inactive) |
| Cc1nnc(SCC(=O)Nc2cc(C(F)(F)F)ccc2N2CCOCC2)o1 | 93 | 99% (inactive) | 93% (inactive) | 93.8% (inactive) | 86.8% (inactive) | -2.25% (inactive) | 89 | 86.8 | -0.13% (inactive) | -1.83% (inactive) |
